# Measured values published in ChEMBL document CHEMBL1153856, “Synthesis and spectral characterization of a new class of N-(N-methylpiperazinoacetyl)-2,6-diarylpiperidin-4-ones: antimicrobial, analgesic and antipyretic studies” (2009).
# What was measured:
# Type in all cases: functional
# [1] = system: Staphylococcus aureus; assay: Antimicrobial activity against Staphylococcus aureus after 24 hrs by twofold serial dilution method
# How it was run: (§1)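 Twofold serial broth dilution in nutrient broth at pH 7.4 ± 0.2. Compound stocks were 1 mg/mL in DMSO, diluted 1:5 into seeded broth, then six serial dilutions. Inocula came from 24 h nutrient-agar cultures, final 10⁵ cfu/mL. Incubation was 37 ± 1 °C for 24 h, with growth and solvent controls. MIC was read visually; ciprofloxacin was the standard.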
# [2] = system: Escherichia coli; assay: Antimicrobial activity against Escherichia coli after 24 hrs by twofold serial dilution method; how it was run: as §1
# [3] = system: Pseudomonas aeruginosa; assay: Antimicrobial activity against Pseudomonas aeruginosa after 24 hrs by twofold serial dilution method; how it was run: as §1
# [4] = system: Salmonella enterica subsp. enterica serovar Typhi str. CT18; assay: Antimicrobial activity against Salmonella typhi after 24 hrs by twofold serial dilution method; how it was run: as §1
# [5] = system: Klebsiella pneumoniae; assay: Antimicrobial activity against Klebsiella pneumoniae after 24 hrs by twofold serial dilution method; how it was run: as §1
# [6] = system: Candida albicans; assay: Antimicrobial activity against Candida albicans after 72 to 96 hrs by twofold serial dilution method
# How it was run: (§2)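 Twofold serial broth dilution in Sabouraud dextrose broth at pH 5.6. Spores came from 1–7-day Sabouraud agar slants, final inoculum 1.1–1.5 × 10² cfu/mL. Compound stocks were 1 mg/mL in DMSO, diluted 1:5 into seeded broth, then six serial dilutions. Incubation was 28 ± 1 °C for 72–96 h, with growth and solvent controls. MIC was read visually; amphotericin B was the standard.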
# [7] = system: Rhizopus; assay: Antimicrobial activity against Rhizopus sp. after 72 to 96 hrs by twofold serial dilution method; how it was run: as §2
# [8] = system: Aspergillus niger; assay: Antimicrobial activity against Aspergillus niger after 72 to 96 hrs by twofold serial dilution method; how it was run: as §2
# [9] = system: Aspergillus flavus; assay: Antimicrobial activity against Aspergillus flavus after 72 to 96 hrs by twofold serial dilution method; how it was run: as §2
# [10] = system: Mus musculus; assay: Analgesic activity in albino mouse assessed as inhibition of acetic acid-induced writhing response at 30 mg/kg, po administered 1 hr prior to acetic acid challenge relative to control
# How it was run: (§3)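 Albino mice of both sexes, 20–25 g, n = 6 per group. Doses of 30, 60 or 90 mg/kg were given orally as suspensions in 1% sodium CMC. 1 h later, 1% acetic acid in normal saline (10 mL/kg) was injected ip. Complete extension of either hind limb counted as a writhe. Counting started 5 min after injection and ran 30 min. Results are % inhibition = [1 − T/C] × 100 versus vehicle controls, mean ± SEM.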
# [11] = system: Mus musculus; assay: Analgesic activity in albino mouse assessed as inhibition of acetic acid-induced writhing response at 60 mg/kg, po administered 1 hr prior to acetic acid challenge relative to control; how it was run: as §3
# [12] = system: Mus musculus; assay: Analgesic activity in albino mouse assessed as inhibition of acetic acid-induced writhing response at 90 mg/kg, po administered 1 hr prior to acetic acid challenge relative to control; how it was run: as §3
# [13] = system: Rattus norvegicus; assay: Antipyretic activity against brewer's yeast-induced hyperthermia in Wistar rat assessed as change in rectal temperature at 30 mg/kg, po after 30 mins
# How it was run: (§4)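 Wistar rats of both sexes, 200–250 g, received brewer's yeast in normal saline sc. Rectal temperature was taken with a digital thermometer (precision 0.1 °C). At 18 h, rats whose temperature had risen 0.3–0.5 °C were selected. Test compounds (30 or 60 mg/kg) or indomethacin (5 mg/kg) were given orally in 1% CMC; controls received vehicle only. Temperature was measured at 30, 60, 90, 120 and 150 min, mean ± SEM.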
# [14] = system: Rattus norvegicus; assay: Antipyretic activity against brewer's yeast-induced hyperthermia in Wistar rat assessed as change in rectal temperature at 30 mg/kg, po after 60 mins; how it was run: as §4
# [15] = system: Rattus norvegicus; assay: Antipyretic activity against brewer's yeast-induced hyperthermia in Wistar rat assessed as change in rectal temperature at 30 mg/kg, po after 90 mins; how it was run: as §4
# [16] = system: Rattus norvegicus; assay: Antipyretic activity against brewer's yeast-induced hyperthermia in Wistar rat assessed as change in rectal temperature at 30 mg/kg, po after 120 mins; how it was run: as §4
# [17] = system: Rattus norvegicus; assay: Antipyretic activity against brewer's yeast-induced hyperthermia in Wistar rat assessed as change in rectal temperature at 30 mg/kg, po after 150 mins; how it was run: as §4
# [18] = system: Rattus norvegicus; assay: Antipyretic activity against brewer's yeast-induced hyperthermia in Wistar rat assessed as change in rectal temperature at 60 mg/kg, po after 30 mins; how it was run: as §4
# [19] = system: Rattus norvegicus; assay: Antipyretic activity against brewer's yeast-induced hyperthermia in Wistar rat assessed as change in rectal temperature at 60 mg/kg, po after 60 mins; how it was run: as §4
# [20] = system: Rattus norvegicus; assay: Antipyretic activity against brewer's yeast-induced hyperthermia in Wistar rat assessed as change in rectal temperature at 60 mg/kg, po after 90 mins; how it was run: as §4
# [21] = system: Rattus norvegicus; assay: Antipyretic activity against brewer's yeast-induced hyperthermia in Wistar rat assessed as change in rectal temperature at 60 mg/kg, po after 120 mins; how it was run: as §4
# [22] = system: Rattus norvegicus; assay: Antipyretic activity against brewer's yeast-induced hyperthermia in Wistar rat assessed as change in rectal temperature at 60 mg/kg, po after 150 mins; how it was run: as §4
Structure (SMILES),MIC [1],MIC [2],MIC [3],MIC [4],MIC [5],MIC [6],MIC [7],MIC [8],MIC [9],inhibition in vivo at 30 mg/kg [10],inhibition in vivo at 60 mg/kg [11],inhibition in vivo at 90 mg/kg [12],Activity [13],Activity [14],Activity [15],Activity [16],Activity [17],Activity [18],Activity [19],Activity [20],also measured
CC1C(=O)C(C)C(c2ccccc2)N(C(=O)CN2CCN(C)CC2)C1c1ccccc1 (configuration not stated),50 µg/mL,100 µg/mL,50 µg/mL,25 µg/mL,12.5 µg/mL,100 µg/mL,50 µg/mL,50 µg/mL,50 µg/mL,17.4%,24.1%,13.9%,38.11 °C,38 °C,38.95 °C,38.85 °C,38.7 °C,38.1 °C,37.95 °C,37.9 °C,Activity [21]: 37.7 °C; Activity [22]: 37.55 °C
CC1C(=O)CC(c2ccc(Cl)cc2)N(C(=O)CN2CCN(C)CC2)C1c1ccc(Cl)cc1 (configuration not stated),50 µg/mL,25 µg/mL,6.25 µg/mL,12.5 µg/mL,25 µg/mL,6.25 µg/mL,12.5 µg/mL,25 µg/mL,50 µg/mL,49.2%,70.4%,61.6%,37.05 °C,37.96 °C,37.89 °C,37.7 °C,37.65 °C,37.95 °C,37.92 °C,37.85 °C,Activity [21]: 37.65 °C; Activity [22]: 37.5 °C
CC1C(=O)C(C)C(c2ccc(Cl)cc2)N(C(=O)CN2CCN(C)CC2)C1c1ccc(Cl)cc1 (configuration not stated),6.25 µg/mL,12.5 µg/mL,12.5 µg/mL,50 µg/mL,6.25 µg/mL,12.5 µg/mL,6.25 µg/mL,25 µg/mL,25 µg/mL,22.5%,36.5%,38.9%,37.95 °C,37.9 °C,37.8 °C,37.6 °C,37.4 °C,37.92 °C,37.85 °C,37.75 °C,Activity [21]: 37.55 °C; Activity [22]: 37.3 °C
COc1ccc(C2CC(=O)C(C)C(c3ccc(OC)cc3)N2C(=O)CN2CCN(C)CC2)cc1 (configuration not stated),100 µg/mL,50 µg/mL,50 µg/mL,200 µg/mL,100 µg/mL,25 µg/mL,50 µg/mL,100 µg/mL,50 µg/mL,48.2%,70.3%,48%,37.9 °C,37.8 °C,37.6 °C,37.5 °C,37.2 °C,37.85 °C,37.7 °C,37.5 °C,Activity [21]: 37.3 °C; Activity [22]: 37.01 °C
Cc1ccc(C2C(C)C(=O)C(C)C(c3ccc(C)cc3)N2C(=O)CN2CCN(C)CC2)cc1 (configuration not stated),50 µg/mL,100 µg/mL,25 µg/mL,25 µg/mL,12.5 µg/mL,50 µg/mL,25 µg/mL,12.5 µg/mL,12.5 µg/mL,42.6%,54.6%,33.1%,38.11 °C,38.02 °C,37.95 °C,37.9 °C,37.7 °C,38.01 °C,38.95 °C,37.9 °C,Activity [21]: 37.8 °C; Activity [22]: 37.6 °C
CCC1C(=O)CC(c2ccccc2)N(C(=O)CN2CCN(C)CC2)C1c1ccccc1 (configuration not stated),100 µg/mL,> 200 µg/mL,200 µg/mL,100 µg/mL,50 µg/mL,100 µg/mL,> 200 µg/mL,200 µg/mL,> 200 µg/mL,8%,4.5%,1.2%,38.27 °C,38.22 °C,38.15 °C,38.01 °C,38.98 °C,38.25 °C,38.2 °C,38.1 °C,Activity [21]: 38.95 °C; Activity [22]: 38.9 °C
C[C@@H]1[C@H](O)[C@@H](C)/C=C/C=C/C=C/C=C/C=C/C=C/C=C/[C@H](O[C@@H]2O[C@H](C)[C@@H](O)[C@H](N)[C@@H]2O)C[C@@H]2O[C@](O)(C[C@@H](O)C[C@@H](O)[C@H](O)CC[C@@H](O)C[C@@H](O)CC(=O)O[C@H]1C)C[C@H](O)[C@H]2C(=O)O [AMPHOTERICIN B],–,–,–,–,–,25 µg/mL,25 µg/mL,50 µg/mL,50 µg/mL,–,–,–,–,–,–,–,–,–,–,–,–
CC(=O)Oc1ccccc1C(=O)O [ASPIRIN],–,–,–,–,–,–,–,–,–,44.8%,57.9%,38.6%,–,–,–,–,–,–,–,–,–
O=C(O)c1cn(C2CC2)c2cc(N3CCNCC3)c(F)cc2c1=O [CIPROFLOXACIN],–,25 µg/mL,–,50 µg/mL,25 µg/mL,–,–,–,–,–,–,–,–,–,–,–,–,–,–,–,–
